The values below come from ChEMBL document CHEMBL1156110, “Novel N-hydroxybenzamide-based HDAC inhibitors with branched CAP group” (Bioorg Med Chem Lett, 2009).

Test [1] relates to U-937. Nature of the test: Cell cycle arrest in human U937 cells assessed as accumulation at G1 phase at 5 uM after 30 hrs by FACS. Type of test: functional, cell-based.
Test [2] has as its target Histone deacetylase (Homo sapiens) (UniProt Q13547+O15379+Q9UBN7+Q92769+Q9UQL6+Q8WUI4+Q9BY41+Q96DB2+P56524+Q9UKV0+Q969S8). Put plainly: Inhibition of HDAC in human U937 cells assessed as histone H3 acetylation at 5 uM after 24 hrs by Western blot. It is filed as cell-based. The settings on record: U-937. The essentials: (§1)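 Human leukemia U937 cells exposed to 5 µM for 24 h. Acetyl-histone H3 was read by Western blot as a class I HDAC marker, and acetyl-α-tubulin as an HDAC6 marker.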

For a further test, the system named is HepG2. Put plainly: Antiproliferative activity against human HepG2 cells after 48 hrs by MTT assay. It is filed as functional. The settings on record: HepG2, 48 h.
Test [3] is described as follows: Inhibition of HDAC.
The subject of the next test is A549. Put plainly: Antiproliferative activity against human A549 cells after 48 hrs by MTT assay. It is filed as functional. Conditions: A549, 48 h.
A further test concerns HCT-116. Put plainly: Antiproliferative activity against human HCT116 cells after 48 hrs by MTT assay. Type of test: functional. Conditions: HCT-116, 48 h.
Test [4] deals with U-937. Put plainly: Induction of p21WAF1/CIP1 expression in human U937 cells at 5 uM after 24 hrs by Western blot. Type of test: functional, cell-based.
The next test relates to PC-3. Put plainly: Antiproliferative activity against human PC3 cells after 48 hrs by MTT assay. The settings on record: PC-3, 48 h. Type of test: functional.
The target in test [5] is T1, Protein deacetylase HDAC6 (Homo sapiens) (UniProt Q9UBN7).
T1 sequence (whole entry): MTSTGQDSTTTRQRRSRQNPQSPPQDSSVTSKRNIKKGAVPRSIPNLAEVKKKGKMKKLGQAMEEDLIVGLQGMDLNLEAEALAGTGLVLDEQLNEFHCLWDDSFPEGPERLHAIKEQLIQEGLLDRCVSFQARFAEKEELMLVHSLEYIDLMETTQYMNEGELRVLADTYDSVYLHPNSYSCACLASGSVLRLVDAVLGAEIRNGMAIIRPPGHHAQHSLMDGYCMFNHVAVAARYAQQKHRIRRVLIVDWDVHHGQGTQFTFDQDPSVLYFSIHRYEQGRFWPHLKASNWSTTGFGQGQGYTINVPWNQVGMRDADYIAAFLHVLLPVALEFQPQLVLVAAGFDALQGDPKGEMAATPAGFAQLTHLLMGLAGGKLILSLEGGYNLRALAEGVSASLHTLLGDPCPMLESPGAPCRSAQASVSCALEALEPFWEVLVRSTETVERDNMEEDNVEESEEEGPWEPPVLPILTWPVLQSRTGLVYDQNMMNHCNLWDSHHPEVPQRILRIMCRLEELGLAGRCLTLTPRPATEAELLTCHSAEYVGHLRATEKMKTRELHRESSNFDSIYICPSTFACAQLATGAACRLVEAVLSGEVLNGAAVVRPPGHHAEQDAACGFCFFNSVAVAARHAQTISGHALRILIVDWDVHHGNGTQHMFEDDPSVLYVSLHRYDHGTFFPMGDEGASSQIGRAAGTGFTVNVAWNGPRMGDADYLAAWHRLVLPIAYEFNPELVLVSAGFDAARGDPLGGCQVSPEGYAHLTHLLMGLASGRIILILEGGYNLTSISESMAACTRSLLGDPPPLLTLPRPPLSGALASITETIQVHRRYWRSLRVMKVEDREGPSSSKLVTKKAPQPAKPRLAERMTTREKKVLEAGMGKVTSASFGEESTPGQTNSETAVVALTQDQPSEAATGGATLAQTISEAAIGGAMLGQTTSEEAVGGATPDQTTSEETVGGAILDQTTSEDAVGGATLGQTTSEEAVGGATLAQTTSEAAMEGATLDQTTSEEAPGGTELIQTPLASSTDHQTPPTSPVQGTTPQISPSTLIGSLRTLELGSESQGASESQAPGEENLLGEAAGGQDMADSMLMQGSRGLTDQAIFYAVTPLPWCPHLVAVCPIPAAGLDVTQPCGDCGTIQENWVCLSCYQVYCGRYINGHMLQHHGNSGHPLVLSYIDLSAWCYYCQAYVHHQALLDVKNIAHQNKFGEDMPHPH
Put plainly: Inhibition of HDAC6 in human U937 cells assessed as alpha-tubulin acetylation at 5 uM after 24 hrs by Western blot. It is filed as cell-based. The settings on record: U-937. The essentials: as §1

Test [6] relates to U-937. Nature of the test: Induction of granulocytic differentiation in human U937 cells assessed as CD11c positive PI negative cells at 5 uM after 30 hrs by FACS. Type of test: functional, cell-based. The essentials:
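U937 human leukemia cells treated 30 h at 5 µM; differentiation scored by FACS as the percentage of CD11c-positive, PI-negative cells; values are the mean of four independent replicates.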

The target in the next test is Histone deacetylase 1 (Homo sapiens, UniProt Q13547). Nature of the test: Inhibition of human recombinant HDAC1 expressed in baculovirus.
In the next test the target is Histone deacetylase 4 (Homo sapiens, UniProt P56524). Nature of the test: Inhibition of human recombinant his tagged HDAC4 expressed in baculovirus.
The test system of test [7] is U-937. Nature of the test: Induction of apoptosis in human U937 cells at 5 uM after 30 hrs by propidium iodide and annexin V staining. It is filed as functional, cell-based.
Test [8] deals with U-937. Nature of the test: Cell cycle arrest in human U937 cells assessed as accumulation at S phase at 5 uM after 30 hrs by FACS. It is filed as functional, cell-based.

The source made the active and inactive calls. No cut-off for these calls is given here. Bounds are passed on as bounds.

Chain of Histone deacetylase 4 (P56524 whole entry): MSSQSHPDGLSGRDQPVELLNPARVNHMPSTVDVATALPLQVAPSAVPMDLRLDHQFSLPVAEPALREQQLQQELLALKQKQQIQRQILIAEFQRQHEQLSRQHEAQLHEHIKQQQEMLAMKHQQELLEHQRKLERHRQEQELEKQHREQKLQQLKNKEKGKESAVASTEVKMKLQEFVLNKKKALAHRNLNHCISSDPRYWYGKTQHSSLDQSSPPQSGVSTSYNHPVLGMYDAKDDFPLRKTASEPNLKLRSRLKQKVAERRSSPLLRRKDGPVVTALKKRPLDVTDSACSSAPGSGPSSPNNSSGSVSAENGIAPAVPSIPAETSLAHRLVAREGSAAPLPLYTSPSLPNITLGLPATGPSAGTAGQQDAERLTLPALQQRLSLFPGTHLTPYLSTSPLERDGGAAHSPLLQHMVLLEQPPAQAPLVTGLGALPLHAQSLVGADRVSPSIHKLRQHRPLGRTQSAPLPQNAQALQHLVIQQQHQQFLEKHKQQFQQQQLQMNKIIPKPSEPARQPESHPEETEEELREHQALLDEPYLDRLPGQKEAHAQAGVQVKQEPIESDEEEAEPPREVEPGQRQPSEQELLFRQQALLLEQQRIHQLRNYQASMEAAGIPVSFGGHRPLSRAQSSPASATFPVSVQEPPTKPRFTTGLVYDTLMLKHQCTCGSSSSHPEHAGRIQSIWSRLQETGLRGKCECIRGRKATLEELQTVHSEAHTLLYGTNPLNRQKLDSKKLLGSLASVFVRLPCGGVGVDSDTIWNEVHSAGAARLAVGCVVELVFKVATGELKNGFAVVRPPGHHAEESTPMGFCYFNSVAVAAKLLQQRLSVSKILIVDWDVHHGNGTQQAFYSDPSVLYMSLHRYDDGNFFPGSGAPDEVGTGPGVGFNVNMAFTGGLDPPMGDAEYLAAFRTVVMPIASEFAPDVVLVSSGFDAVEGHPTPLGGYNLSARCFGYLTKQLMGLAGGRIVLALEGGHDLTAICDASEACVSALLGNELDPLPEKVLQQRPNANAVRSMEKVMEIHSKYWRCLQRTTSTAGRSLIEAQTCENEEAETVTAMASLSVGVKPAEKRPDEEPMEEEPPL
Chain of Histone deacetylase 1 (Q13547 whole entry): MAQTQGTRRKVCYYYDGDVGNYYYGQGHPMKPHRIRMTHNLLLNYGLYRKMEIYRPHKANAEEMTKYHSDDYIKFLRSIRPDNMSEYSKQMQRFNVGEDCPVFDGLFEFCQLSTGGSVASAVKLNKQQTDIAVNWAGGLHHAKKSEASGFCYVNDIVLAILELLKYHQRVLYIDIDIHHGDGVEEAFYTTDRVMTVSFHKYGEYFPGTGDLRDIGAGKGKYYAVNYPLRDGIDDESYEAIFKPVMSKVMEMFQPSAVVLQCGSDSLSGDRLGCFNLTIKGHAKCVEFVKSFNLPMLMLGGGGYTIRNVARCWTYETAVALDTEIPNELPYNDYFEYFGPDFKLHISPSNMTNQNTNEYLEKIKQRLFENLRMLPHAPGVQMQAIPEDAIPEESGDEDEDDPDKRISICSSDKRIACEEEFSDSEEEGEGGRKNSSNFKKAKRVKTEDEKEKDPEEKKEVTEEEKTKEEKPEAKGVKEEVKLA

Consider `Cc1ccc(-c2cnc(N(CCCOc3ccccc3)Cc3ccc(C(=O)NO)cc3)s2)cc1`, for which the result with U-937 [1] and with U-937 [4] was Active. Besides, the inhibition entry in [2] and in test [5] was “Active” each time. Also, the GI50 in the test on HepG2 amounted to 23.4 µM; with A549, 2.53 µM; in the test with HCT-116, 4.14 µM; in the test with PC-3, 17.5 µM. The same molecule showed an IC50 in [3] of 0.195 µM.
As to `Cc1ccc(-c2cnc(N(CCCCOc3ccccc3)Cc3ccc(C(=O)NO)cc3)s2)cc1`, in the test with U-937 [1], the result was Active. For the same molecule, the inhibition entry in test [2] and in test [5] was “Active” in each case. The GI50 in the test on HepG2 was determined as 16.6 µM; with A549 it was 14.2 µM; in the test with HCT-116 it was 0.68 µM; with PC-3, 10.3 µM. In test [3], half-maximal inhibition (IC50) was put at 0.057 µM.
`CCCCCCN(Cc1ccc(C(=O)NO)cc1)c1ncc(-c2ccc(C)cc2)s1`: the GI50 was 7.42 µM in the test with HepG2, 3.71 µM in the test on A549, 4.85 µM in the test with HCT-116 and 5.27 µM with PC-3. The molecule further had an IC50 in [3] of 2.79 µM.
With `Cc1ccc(-c2cnc(N(CCOc3ccccc3)Cc3ccc(C(=O)NO)cc3)s2)cc1`, the outcome in the test on U-937 [6], in the test on U-937 [1], in the test with U-937 [7] and with U-937 [4] was Active. For the same molecule, the inhibition result in test [2] is “Active”. In addition, the GI50 with HepG2 is 12 µM; in the test on A549, 14 µM; with HCT-116, 8.81 µM; with PC-3 it was 7.86 µM. Besides, the IC50 was 0.041 µM in test [3], 2.3 µM at Histone deacetylase 1 and greater than 50 µM on Histone deacetylase 4. Further, the inhibition entry in test [5] was “inactive”.
In the case of `CCCCCCCCN(Cc1ccc(C(=O)NO)cc1)c1ncc(-c2ccc(C)cc2)s1`, the GI50 in the test on HepG2 was found to be 8.76 µM; in the test on A549 it was 4.63 µM; with HCT-116, 6.5 µM; in the test with PC-3 it was 13.3 µM. In [3], this molecule gave an IC50 of 1.59 µM.
For `Cc1ccc(-c2cnc(N(Cc3ccccc3)Cc3ccc(C(=O)NO)cc3)s2)cc1` the same measures were 34 µM, 4.41 µM, 48.8 µM, 10.3 µM and 3.11 µM.
For `CCCCCN(Cc1ccc(C(=O)NO)cc1)c1ncc(-c2ccc(C)cc2)s1` the same measures were 7.02 µM, 9.14 µM, 23.3 µM, 5.06 µM and 4.33 µM.
For `CCN(Cc1ccc(C(=O)NO)cc1)c1ncc(-c2ccc(C)cc2)s1`, the GI50 is 1.12 µM in the test on HepG2, 2.7 µM in the test on A549, 6.87 µM with HCT-116 and 10.3 µM in the test on PC-3. This molecule also gave an IC50 in [3] of 0.054 µM.
Regarding `Cc1ccc(OCCCN(Cc2ccc(C(=O)NO)cc2)c2ncc(-c3ccc(C)cc3)s2)cc1`, the outcome in the test with U-937 [1] and in the test on U-937 [4] was Active. Moreover, the inhibition result in test [2] and in [5] was “Active” in each case. Moreover, the GI50 was 12.2 µM in the test with HepG2, 32.5 µM with A549, 12.6 µM in the test with HCT-116 and 9.33 µM in the test on PC-3. The same molecule registered an IC50 in test [3] of 1.07 µM.
As for `O=C(CCCCCCC(=O)Nc1ccccc1)NO` [VORINOSTAT], the GI50 is 63.5 µM in the test with HepG2, greater than 200 µM with A549, 2.69 µM in the test with HCT-116 and 8.17 µM in the test on PC-3. The molecule also yielded an IC50 in test [3] of 0.053 µM.
For `Cc1ccc(-c2cnc(N(Cc3ccc(C(=O)NO)cc3)C(C)C)s2)cc1` the same measures were 2.18 µM, 3.83 µM, 7.8 µM, 1.15 µM and 0.168 µM.
For `Cc1ccc(OCCCCN(Cc2ccc(C(=O)NO)cc2)c2ncc(-c3ccc(C)cc3)s2)cc1`, the result in the test on U-937 [6], with U-937 [8] and with U-937 [7] was Active. In addition, the GI50 came to 11 µM in the test on HepG2, 8.63 µM in the test on A549, 0.58 µM in the test on HCT-116 and 1.22 µM in the test on PC-3. In addition, in test [3], the IC50 stood at 1.67 µM.
`CCCN(Cc1ccc(C(=O)NO)cc1)c1ncc(-c2ccc(C)cc2)s1`: the GI50 with HepG2 came to 2.55 µM; in the test on A549, 3.31 µM; with HCT-116, 5.8 µM; with PC-3, 9.16 µM. The molecule further came in with an IC50 in test [3] of 0.052 µM.
On to `Cc1ccc(-c2cnc(N(Cc3ccc(C(=O)NO)cc3)CC(C)C)s2)cc1`, for which the GI50 in the test on HepG2 was 7.42 µM; in the test with A549 it was 20.4 µM; with HCT-116 it was 5.9 µM; in the test on PC-3, 9.34 µM. The IC50 in [3] was 0.494 µM.
In the case of `CCCCN(Cc1ccc(C(=O)NO)cc1)c1ncc(-c2ccc(C)cc2)s1`, the GI50 in the test with HepG2 came to 4.3 µM; in the test with A549 it was 4.78 µM; in the test on HCT-116, 8.78 µM; in the test on PC-3, 6.41 µM. In [3], this molecule came in with an IC50 of 1.35 µM.
`Cc1ccc(OCCN(Cc2ccc(C(=O)NO)cc2)c2ncc(-c3ccc(C)cc3)s2)cc1`: the result in the test on U-937 [6], with U-937 [1], in the test with U-937 [7] and in the test with U-937 [4] was Active. Besides, the inhibition result in test [2] and in [5] was “Active” in each case. For the same molecule, the GI50 amounted to 11.5 µM in the test with HepG2, 11.2 µM in the test with A549, 17.3 µM in the test on HCT-116 and 5.57 µM with PC-3. Moreover, the IC50 in test [3] is 0.101 µM; on Histone deacetylase 1, 1.05 µM; at Histone deacetylase 4 it was greater than 50 µM.
